ChEMBL document CHEMBL4808187, “Antiarrhythmic Hit to Lead Refinement in a Dish Using Patient-Derived iPSC Cardiomyocytes” (J Med Chem, 2021)
Active and inactive are the calls of the source. The calls are words filed in the database; no cut-off is given here.

Assays:
[1] = AUC in Sprague-Dawley rat at 5 mg/kg, iv measured upto 25 hrs by LCMS analysis; format: ADME, organism-based; design: route intravenous, dose 5 mg/kg, time <=25; details: in vivo
[2] = Toxicity in ip dosed BALB/c mouse assessed as lethal dose; format: organism-based; details: in vivo
[3] = Metabolic stability in human liver microsomes assessed as compound remaining at 50 uM after 1 hr by HPLC method; format: ADME, Microsome; details: read-out: Stabilty
In short: (§1)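 Human liver microsomes (0.4–0.5 mg protein) or S-9 (1 mg) with 50 μM compound in 50 mM potassium phosphate pH 7.4 plus NADPH-generating system, 37 °C shaking for 0, 7, 15, 30, 60 min; stopped with cold acetonitrile; HPLC C18, isocratic water/acetonitrile with 0.05% TFA, UV 275.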

[4] = Toxicity in BALB/c mouse assessed as behavioral effects at 100 mg/kg, ip monitored for 30 mins; format: organism-based; details: in vivo, 0.5 h
In short: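 Adult male BALB/c mice, four per compound, 100 mg/kg i.p.; behaviour (lethargy, immobilization, seizures, shaking) observed for 30 min; lethality recorded at 24 h.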

[5] = Half life in Sprague-Dawley rat at 5 mg/kg, iv measured upto 25 hrs by LCMS analysis; format: ADME, organism-based; details: in vivo
[6] = Cmax in Sprague-Dawley rat at 25 mg/kg, po measured upto 25 hrs by LCMS analysis; format: ADME, organism-based; design: route oral, dose 25 mg/kg, time <=25; details: in vivo
[7] = Tmax in Sprague-Dawley rat at 25 mg/kg, po measured upto 25 hrs by LCMS analysis; format: ADME, organism-based; details: in vivo
[8] = Oral bioavailability in Sprague-Dawley rat at 25 mg/kg measured upto 25 hrs by LCMS analysis; format: ADME, organism-based; details: in vivo
[9] = Tmax in Sprague-Dawley rat at 5 mg/kg, iv measured upto 25 hrs by LCMS analysis; format: ADME, organism-based; details: in vivo
[10] = Cmax in Sprague-Dawley rat at 5 mg/kg, iv measured upto 25 hrs by LCMS analysis; format: ADME, organism-based; design: route intravenous, dose 5 mg/kg, time <=25; details: in vivo
[11] = Half life in Sprague-Dawley rat at 25 mg/kg, po measured upto 25 hrs by LCMS analysis; format: ADME, organism-based; details: in vivo
[12] = Metabolic stability in human liver S9 fraction assessed as compound remaining at 50 uM after 1 hr by HPLC method; format: ADME, subcellular; details: read-out: Stabilty; in short: as §1
[13] = AUC in Sprague-Dawley rat at 25 mg/kg, po measured upto 25 hrs by LCMS analysis; format: ADME, organism-based; design: route oral, dose 25 mg/kg, time <=25; details: in vivo
Heart = assay: Antiarrhythmic activity in H2O2-perfused Sprague-Dawley rat heart assessed as resolution of arrhythmias to normal sinus rhythm at 10 uM after 30 to 40 mins; format: functional, tissue-based; details: time 30-40 min
In short: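 Perfused ex vivo hearts from aged rats; continuous perfusion of H2O2 (0.1 mM) induces EADs and ectopic beats progressing to VT/VF; test compound perfused at 10 μM with H2O2 still present; rhythm followed for conversion to sinus rhythm.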

[14] = Metabolic stability in human liver microsomes assessed as half life at 50 uM measured upto 60 mins by HPLC method; format: ADME, Microsome; in short: as §1
[15] = Metabolic stability in human liver S9 fraction assessed as half life at 50 uM measured upto 60 mins by HPLC method; format: ADME, subcellular; in short: as §1
[16] = Antiarrhythmic activity in patient-derived hiPSC-CMs carrying LQT3 mutation assessed as shortening dose of action potential; format: functional, Homo sapiens, iPSC-CM
[17] = Chemical stability in pH 7.4 phosphate buffer assessed as half life at 100 uM by RP-HPLC analysis; format: physicochemical
[18] = Inhibition of potassium channel (unknown origin) expressed in CHO cells assessed as reduction in potassium current by automated patch clamp method; format: cell-based
Homo sapiens [19] = species on record: Homo sapiens; assay: Selectivity index, ratio of IC50 for sodium channel (unknown origin) expressed in HEK cells assessed as reduction in peak sodium current to IC50 for sodium channel (unknown origin) expressed in HEK cells assessed as reduction in late inward sodium current; format: cell-based
[20] = Inhibition of sodium channel (unknown origin) expressed in HEK cells assessed as reduction in peak sodium current by automated patch clamp method; format: cell-based; details: Homo sapiens, HEK293
[21] = Antiarrhythmic activity in patient-derived hiPSC-CMs carrying LQT3 mutation assessed as fold shortening of action potential duration relative to control; format: functional, Homo sapiens, iPSC-CM
[22] = Antiarrhythmic activity in patient-derived hiPSC-CMs carrying LQT3 mutation assessed as shortening of action potential duration; format: functional, Homo sapiens; details: ipsc-cm; read-out: EC50
[23] = Antiarrhythmic activity in hiPSC-CMs assessed as dose for induction of early after depolarizations; details: human, ipsc-cm
[24] = Inhibition of sodium channel (unknown origin) expressed in HEK cells assessed as reduction in late inward sodium current by automated patch clamp method; format: cell-based; details: Homo sapiens, HEK293
[25] = Chemical stability in pH 3 phosphate buffer assessed as half life at 100 uM by RP-HPLC analysis; format: physicochemical
[26] = Antiarrhythmic activity in hiPSC-CMs assessed as fold prolongation of action potential relative to control; details: human, ipsc-cm
[27] = (§2) Antiarrhythmic activity in patient-derived hiPSC-CMs carrying LQT3 mutation assessed as cessation dose for cell beating; format: functional, Homo sapiens, iPSC-CM
[28] = Antiarrhythmic activity in hiPSC-CMs assessed as cessation dose of cell beating; details: human, ipsc-cm
Cytochrome P450 3A5 = Cytochrome P450 3A5 (Homo sapiens, UniProt P20815); assay: Drug metabolism assessed as human CYP3A5-mediated metabolism per ug protein; format: ADME; details: recombinant enzyme
[29] = Antiarrhythmic activity in hiPSC-CMs assessed as prolongation of action potential; design: species or system Homo sapiens, iPSC-CM
Cytochrome P450 3A4 = Cytochrome P450 3A4 (Homo sapiens, UniProt P08684); assay: Drug metabolism assessed as human CYP3A4-mediated metabolism per ug protein; format: ADME; details: recombinant enzyme
Cytochrome P450 2D6 = Cytochrome P450 2D6 (Homo sapiens, UniProt P10635); assay: Drug metabolism assessed as human CYP2D6-mediated metabolism per ug protein; format: ADME; details: recombinant enzyme
iPSC-CM = assay: as §2; format: functional; details: Homo sapiens
Homo sapiens [30] = species on record: Homo sapiens; assay: Selectivity index, ratio of IC50 for potassium channel (unknown origin) expressed in HEK cells assessed as reduction in potassium current to IC50 for sodium channel (unknown origin) expressed in HEK cells assessed as reduction in late inward sodium current; format: cell-based
Homo sapiens [31] = species on record: Homo sapiens; assay: Selectivity index, ratio of IC50 for potassium channel (unknown origin) expressed in CHO cells assessed as reduction in potassium current to IC50 for sodium channel (unknown origin) expressed in HEK cells assessed as reduction in late inward sodium current
[32] = Toxicity in BALB/c mouse assessed as lethargy at 100 mg/kg, ip monitored for 30 mins; format: organism-based; details: in vivo, 0.5 h
[33] = Toxicity in BALB/c mouse assessed as central nervous system effects at 100 mg/kg, ip; format: organism-based; details: in vivo

Sequence of Cytochrome P450 3A5 (P20815 whole entry): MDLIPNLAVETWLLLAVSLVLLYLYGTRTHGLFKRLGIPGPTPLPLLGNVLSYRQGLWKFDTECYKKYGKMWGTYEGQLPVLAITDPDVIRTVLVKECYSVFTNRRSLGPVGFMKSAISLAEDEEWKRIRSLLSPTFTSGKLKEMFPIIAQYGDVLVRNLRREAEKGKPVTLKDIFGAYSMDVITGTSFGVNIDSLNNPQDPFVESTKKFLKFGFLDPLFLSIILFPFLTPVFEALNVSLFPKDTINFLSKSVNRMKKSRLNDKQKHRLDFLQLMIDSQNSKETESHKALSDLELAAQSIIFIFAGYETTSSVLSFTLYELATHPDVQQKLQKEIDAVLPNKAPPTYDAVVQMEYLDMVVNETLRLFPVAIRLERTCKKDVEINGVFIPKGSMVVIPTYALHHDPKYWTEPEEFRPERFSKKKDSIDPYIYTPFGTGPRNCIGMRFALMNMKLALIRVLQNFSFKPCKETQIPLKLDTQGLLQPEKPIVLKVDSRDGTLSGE
Sequence of Cytochrome P450 3A4 (P08684 whole entry): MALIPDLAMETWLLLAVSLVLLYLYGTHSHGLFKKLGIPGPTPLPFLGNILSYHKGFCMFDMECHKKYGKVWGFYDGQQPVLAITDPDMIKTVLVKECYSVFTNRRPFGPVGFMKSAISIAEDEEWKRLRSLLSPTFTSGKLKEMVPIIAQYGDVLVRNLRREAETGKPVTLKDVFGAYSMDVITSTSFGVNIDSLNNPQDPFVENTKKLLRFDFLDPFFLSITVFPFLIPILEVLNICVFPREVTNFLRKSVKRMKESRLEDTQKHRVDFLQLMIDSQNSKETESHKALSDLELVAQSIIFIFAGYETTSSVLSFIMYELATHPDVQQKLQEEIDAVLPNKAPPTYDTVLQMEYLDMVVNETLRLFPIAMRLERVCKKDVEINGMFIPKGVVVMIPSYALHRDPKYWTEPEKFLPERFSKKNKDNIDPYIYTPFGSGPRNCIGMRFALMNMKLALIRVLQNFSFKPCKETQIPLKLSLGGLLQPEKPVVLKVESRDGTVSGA
Sequence of Cytochrome P450 2D6 (P10635 whole entry): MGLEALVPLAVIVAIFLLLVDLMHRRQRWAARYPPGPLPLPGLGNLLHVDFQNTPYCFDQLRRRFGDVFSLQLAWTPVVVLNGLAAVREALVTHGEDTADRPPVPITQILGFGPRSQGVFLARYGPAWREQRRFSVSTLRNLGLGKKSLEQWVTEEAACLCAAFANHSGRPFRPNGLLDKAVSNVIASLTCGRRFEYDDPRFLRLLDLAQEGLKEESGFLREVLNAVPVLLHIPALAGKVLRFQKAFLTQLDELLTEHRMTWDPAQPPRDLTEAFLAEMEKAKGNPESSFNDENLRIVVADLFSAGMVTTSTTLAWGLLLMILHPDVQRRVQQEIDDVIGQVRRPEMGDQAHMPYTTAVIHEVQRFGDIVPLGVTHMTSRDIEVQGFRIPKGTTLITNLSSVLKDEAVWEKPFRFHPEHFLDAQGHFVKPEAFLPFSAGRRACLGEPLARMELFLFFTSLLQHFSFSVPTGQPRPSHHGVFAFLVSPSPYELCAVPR

Row | IC50 [18] | IC50 [20] | IC50 [24] | SMILES | AUC [1] | LD50 [2] | remaining at 1 h, 50 µM [3] | t1/2 [5] | Cmax [6] | Tmax [7] | bioavailability [8] | Tmax [9] | Cmax [10] | t1/2 [11] | AUC [13] | Activity [16] | fold change (FC) [21] | EC50 [22] | Activity [23] | Activity [27] | Activity [28] | also measured
1 |  |  |  | Cl.N[C@@H](COc1ccccc1C(F)(F)F)c1ccccc1 | 280 ng·h/mL | > 200 mg/kg | > 95% | 1.2 h | 258 ng/mL | 1.5 h | 100% | 0.18 h | 249 ng/mL | 5.3 h | 1556 ng·h/mL |  |  |  |  |  |  | Activity [4]: Non-Toxic; remaining at 1 h, 50 µM [12]: > 95%; Activity (Heart): Active
2 |  |  |  | Cc1ccccc1OC[C@H](N)c1ccccc1.Cl |  |  |  |  |  |  |  |  |  |  |  |  |  |  |  |  |  | half-life at 50 µM [14]: 6.08 h; half-life at 50 µM [15]: 6.8 h
3 | 27.6 µM | 25.8 µM | 0.747 µM | COCCNC(COc1cccc(C)c1C)c1ccccc1.Cl (racemic) |  |  |  |  |  |  |  |  |  |  |  | 133 µM | 1.508 | 5.73 µM | Not Active | 200 µM | Not Active | half-life at 100 µM [17]: > 720 h; Ratio IC50 (Homo sapiens [19]): 34.5; half-life at 100 µM [25]: > 720 h; Activity [26]: Not Active
4 | 53.7 µM |  |  | Cc1cccc(C)c1OCC(C)N (stereo not drawn) [MEXILETINE] | 447 ng·h/mL |  |  | 10.6 h | 167 ng/mL | 1 h | 37% | 0.17 h | 289 ng/mL | 11 h | 839 ng·h/mL | 22 µM |  | 1.8 µM | 200 µM |  | Not Active | Drug metabolism (Cytochrome P450 3A5): 48.8 pmol/min; EC50 ([29]; Homo sapiens, iPSC-CM, read-out: EC50): 20.4 µM; Drug metabolism (Cytochrome P450 3A4): 46.2 pmol/min; Drug metabolism (Cytochrome P450 2D6): 6 pmol/min; Activity (iPSC-CM): inactive
5 | 98 µM | 162 µM | 51.8 µM | Cc1ccc(C)c(OCC(N)C2CC2)c1.Cl (stereo not drawn) |  |  |  |  |  |  |  |  |  |  |  | 66 µM | 1.11 | 0.022 µM | 66 µM | 200 µM | 200 µM | Ratio IC50 (Homo sapiens [30]): 1.9; fold change (FC) [26]: 1.686
6 | 37.5 µM | 41.1 µM | 1.04 µM | Cl.NC(COc1ccccc1C(F)(F)F)c1ccccc1 (racemic) | 544 ng·h/mL |  |  | 3.2 h | 226 ng/mL | 1.5 h | 38% | 0.17 h | 250 ng/mL | 6.5 h | 1008 ng·h/mL | 22 µM | 1.783 | < 0.8 µM | Not Active | 66 µM | 66 µM | half-life at 100 µM [17]: > 720 h; Drug metabolism (Cytochrome P450 3A5): 42.6 pmol/min; EC50 ([29]; ipsc-cm): Not Active; Ratio IC50 (Homo sapiens [31]): 36.1; Drug metabolism (Cytochrome P450 3A4): 15.4 pmol/min; Drug metabolism (Cytochrome P450 2D6): 43.6 pmol/min; half-life at 100 µM [25]: > 360 h
7 |  |  |  | Cc1cc(C)cc(OC[C@H](N)c2ccccc2)c1.Cl |  | > 200 mg/kg |  |  |  |  |  |  |  |  |  |  |  |  |  |  |  | Activity [4]: Non-Toxic; half-life at 50 µM [14]: 6.77 h; half-life at 50 µM [15]: 16.9 h
8 | 7.16 µM | 20 µM | 1.03 µM | Cl.NC(COc1cc(C(F)(F)F)cc(C(F)(F)F)c1)c1ccccc1 (stereo not drawn) |  |  |  |  |  |  |  |  |  |  |  | 22 µM | 1.208 | 23.1 µM | Not Active | 66 µM | 133 µM | Ratio IC50 (Homo sapiens [19]): 19.4; EC50 ([29]; ipsc-cm): Not Active
9 |  |  |  | Cc1cc(C)cc(OC[C@@H](N)c2ccccc2)c1.Cl |  | > 200 mg/kg | > 95% |  |  |  |  |  |  |  |  |  |  |  |  |  |  | Activity [32]: Toxic; Activity [33]: Toxic; remaining at 1 h, 50 µM [12]: > 95%
10 |  |  |  | Cl.N[C@H](COc1ccccc1C(F)(F)F)c1ccccc1 | 407 ng·h/mL | > 200 mg/kg | > 95% | 3.8 h | 226 ng/mL | 1.5 h | 42% | 0.17 h | 219 ng/mL | 6.5 h | 1008 ng·h/mL |  |  |  |  |  |  | Activity [32]: Toxic; Activity [33]: Toxic; remaining at 1 h, 50 µM [12]: > 95%
